{"source": "ChEMBL document CHEMBL1153629", "about": "“Antitumor activity of deoxypodophyllotoxin isolated from Anthriscus sylvestris: Induction of G2/M cell cycle arrest and caspase-dependent apoptosis” (2009)", "key": {"HeLa [1]": {"tested_on": "HeLa", "experiment": "Cell cycle arrest at G2/M phase in human HeLa cells assessed as decrease in cyclin A expression at 0.5 uM after 48 hrs by Western blot analysis", "assay_type": "functional, cell-based", "summary_of_the_method": "(§1)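 HeLa cells treated with 0.5 µM for 0–48 h (sampled at 0, 3, 6, 12, 24, 48 h). Whole-cell lysates made in 20 mM HEPES pH 7.2, 1% Triton X-100, 10% glycerol, 150 mM NaCl, leupeptin, 1 mM PMSF. Lysates run on SDS–PAGE, immunoblotted with the indicated antibodies, GAPDH as loading control.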"}, "HeLa [2]": {"tested_on": "HeLa", "experiment": "Cell cycle arrest at G2/M phase in human HeLa cells assessed as increase in cyclin B1 expression at 0.5 uM after 3 to 24 hrs by Western blot analysis", "assay_type": "functional, cell-based", "summary_of_the_method": "as §1"}, "HeLa [3]": {"tested_on": "HeLa", "experiment": "Induction of apoptosis in human HeLa cells assessed as PARP cleavage after 24 to 48 hrs by Western blot analysis", "assay_type": "functional, cell-based", "summary_of_the_method": "as §1"}, "[4]": {"experiment": "Inhibition of tubulin polymerization by turbidity assay", "summary_of_the_method": "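Turbidity assay: tubulin in reaction buffer with GTP at 37 °C, test agent at 0.25 and 0.50 µM, taxol 0.1 µM as positive control. A340 read every 30 s for 60 min with gentle plate agitation.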"}, "HeLa [5]": {"tested_on": "HeLa", "experiment": "Induction of apoptosis in human HeLa cells assessed as fragmentation of chromosomal DNA by immunostaining method", "assay_type": "functional, cell-based", "summary_of_the_method": "(§2)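 HeLa cells exposed to 0.5 µM for 48 h. Microtubules stained with anti-α-tubulin and an Alexa Fluor 488 secondary antibody, DNA with TO-PRO-3 iodide. Fragmented nuclei scored by confocal microscopy.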"}, "HeLa [6]": {"tested_on": "HeLa", "experiment": "Cell cycle arrest in human HeLa cells assessed as accumulation at G2 phase at 0.5 uM after 12 hrs using propidium iodide staining by FACS analysis", "assay_type": "functional", "summary_of_the_method": "(§3)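 HeLa cells grown in DMEM/FBS, 24 h to adhere, then given 0.5 µM from DMSO stock (DMSO <0.1% in medium). Harvested at 0, 12, 24 and 48 h, PBS-washed and fixed in 70% ethanol. Stained with 50 µg/ml propidium iodide plus 100 µg/ml RNase A at 37 °C in the dark for ≥3 h. Read by flow cytometry; sub-G1 fraction scored as apoptotic.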"}, "HeLa [7]": {"tested_on": "HeLa", "experiment": "Cell cycle arrest in human HeLa cells assessed as accumulation at S phase at 0.5 uM after 12 hrs using propidium iodide staining by FACS analysis", "assay_type": "functional", "summary_of_the_method": "as §3"}, "HeLa [8]": {"tested_on": "HeLa", "experiment": "Cell cycle arrest in human HeLa cells assessed as accumulation at G1 phase at 0.5 uM after 48 hrs using propidium iodide staining by FACS analysis", "assay_type": "functional", "summary_of_the_method": "as §3"}, "HeLa [9]": {"tested_on": "HeLa", "experiment": "Cell cycle arrest in human HeLa cells assessed as accumulation at G1 phase at 0.5 uM after 12 hrs using propidium iodide staining by FACS analysis", "assay_type": "functional", "summary_of_the_method": "as §3"}, "HeLa [10]": {"tested_on": "HeLa", "experiment": "Cell cycle arrest in human HeLa cells assessed as accumulation at sub G1 phase at 0.5 uM after 48 hrs using propidium iodide staining by FACS analysis", "assay_type": "functional", "summary_of_the_method": "as §3"}, "HeLa [11]": {"tested_on": "HeLa", "experiment": "Cell cycle arrest in human HeLa cells assessed as accumulation at sub G1 phase at 0.5 uM after 12 hrs using propidium iodide staining by FACS analysis", "assay_type": "functional", "summary_of_the_method": "as §3"}, "HeLa [12]": {"tested_on": "HeLa", "experiment": "Cell cycle arrest in human HeLa cells assessed as accumulation at G1 phase at 0.5 uM after 24 hrs using propidium iodide staining by FACS analysis", "assay_type": "functional", "summary_of_the_method": "as §3"}, "HeLa [13]": {"tested_on": "HeLa", "experiment": "Induction of apoptosis in human HeLa cells assessed as caspase 7 cleavage at 0.5 uM", "assay_type": "functional, cell-based", "conditions": "TDE = time-dependent effect", "summary_of_the_method": "as §1"}, "HeLa [14]": {"tested_on": "HeLa", "experiment": "Cell cycle arrest in human HeLa cells assessed as accumulation at S phase at 0.5 uM after 48 hrs using propidium iodide staining by FACS analysis", "assay_type": "functional", "summary_of_the_method": "as §3"}, "HeLa [15]": {"tested_on": "HeLa", "experiment": "Cell cycle arrest in human HeLa cells assessed as accumulation at S phase at 0.5 uM after 24 hrs using propidium iodide staining by FACS analysis", "assay_type": "functional", "summary_of_the_method": "as §3"}, "HeLa [16]": {"tested_on": "HeLa", "experiment": "Cell cycle arrest in human HeLa cells assessed as accumulation at G2 phase at 0.5 uM after 24 hrs using propidium iodide staining by FACS analysis", "assay_type": "functional", "summary_of_the_method": "as §3"}, "HeLa [17]": {"tested_on": "HeLa", "experiment": "Induction of apoptosis in human HeLa cells assessed as breakdown of nuclei by immunostaining method", "assay_type": "functional, cell-based", "summary_of_the_method": "as §2"}, "HeLa [18]": {"tested_on": "HeLa", "experiment": "Inhibition of microtubule assembly in human HeLa cells assessed as loss of stabilization of microtubule bundles by immunofluorescence staining", "assay_type": "cell-based", "summary_of_the_method": "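HeLa cells given 0.25 µM for 24 h alongside DMSO vehicle and 0.1 µM taxol controls. Indirect immunofluorescence with anti-α-tubulin and an Alexa Fluor 488 secondary antibody; microtubule network imaged by spectral confocal microscopy.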"}, "HeLa [19]": {"tested_on": "HeLa", "experiment": "Cell cycle arrest in human HeLa cells assessed as accumulation at sub G1 phase at 0.5 uM after 24 hrs using propidium iodide staining by FACS analysis", "assay_type": "functional", "summary_of_the_method": "as §3"}, "HeLa [20]": {"tested_on": "HeLa", "experiment": "Induction of apoptosis in human HeLa cells assessed as caspase 3 cleavage at 0.5 uM", "assay_type": "functional, cell-based", "conditions": "TDE = time-dependent effect", "summary_of_the_method": "as §1"}, "HeLa [21]": {"tested_on": "HeLa", "experiment": "Cell cycle arrest in human HeLa cells assessed as accumulation at G2 phase at 0.5 uM after 48 hrs using propidium iodide staining by FACS analysis", "assay_type": "functional", "summary_of_the_method": "as §3"}, "HeLa [22]": {"tested_on": "HeLa", "experiment": "Antiproliferative activity against human HeLa cells at 0.25 uM after 24 hrs", "assay_type": "functional, cell-based", "summary_of_the_method": "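HeLa cells in 96-well culture, treated for 12, 24 and 48 h, done in triplicate; after treatment, incubated 24 h more at 37 °C, 5% CO2. WST-8 (Cell Counting Kit-8) added, OD read at 450 nm after 30 min. Survival expressed relative to untreated cells; two further independent experiments.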"}, "HeLa [23]": {"tested_on": "HeLa", "experiment": "Antiproliferative activity against human HeLa cells at 0.1 uM after 24 hrs", "assay_type": "functional, cell-based", "summary_of_the_method": "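HeLa cells grown in DMEM with FBS were seeded in 96-well plates and exposed for 12, 24 or 48 h to compound dissolved in DMSO (final DMSO under 0.1%). WST-8 (Cell Counting Kit-8) was added, and OD at 450 nm was read after 30 min. Survival was expressed as % of untreated control, in triplicate, with two further independent experiments.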"}}, "note": "The source made the active and inactive calls. The calls are words filed in the database; no cut-off is given here."}
{"smiles": "COc1cc([C@@H]2c3cc4c(cc3C[C@H]3COC(=O)[C@@H]32)OCO4)cc(OC)c1OC", "note": "[DESOXYPODOPHYLLOTOXIN]", "values": [{"measurement": "Activity", "setting": "HeLa [1]", "value": "Active"}, {"measurement": "Activity", "setting": "HeLa [2]", "value": "Active"}, {"measurement": "Activity", "setting": "HeLa [3]", "value": "Active"}, {"measurement": "Activity", "setting": "[4]", "value": "Dose-dependent effect"}, {"measurement": "Activity", "setting": "HeLa [5]", "value": "Active"}, {"measurement": "Activity", "setting": "HeLa [6]", "value": 58.9, "unit": "%"}, {"measurement": "Activity", "setting": "HeLa [7]", "value": 28.9, "unit": "%"}, {"measurement": "Activity", "setting": "HeLa [8]", "value": 6.8, "unit": "%"}, {"measurement": "Activity", "setting": "HeLa [9]", "value": 12, "unit": "%"}, {"measurement": "Activity", "setting": "HeLa [10]", "value": 29.7, "unit": "%"}, {"measurement": "Activity", "setting": "HeLa [11]", "value": 0.2, "unit": "%"}, {"measurement": "Activity", "setting": "HeLa [12]", "value": 3.5, "unit": "%"}, {"measurement": "Activity", "setting": "HeLa [13]", "value": "tde"}, {"measurement": "Activity", "setting": "HeLa [14]", "value": 11, "unit": "%"}, {"measurement": "Activity", "setting": "HeLa [15]", "value": 8.6, "unit": "%"}, {"measurement": "Activity", "setting": "HeLa [16]", "value": 87.8, "unit": "%"}, {"measurement": "Activity", "setting": "HeLa [17]", "value": "Active"}, {"measurement": "Activity", "setting": "HeLa [18]", "value": "inactive"}, {"measurement": "Activity", "setting": "HeLa [19]", "value": 4.5, "unit": "%"}, {"measurement": "Activity", "setting": "HeLa [20]", "value": "tde"}, {"measurement": "Activity", "setting": "HeLa [21]", "value": 82.1, "unit": "%"}, {"measurement": "Activity", "setting": "HeLa [22]", "value": "Active"}]}
{"smiles": "CC(=O)O[C@H]1C(=O)[C@@]2(C)[C@H]([C@H](OC(=O)c3ccccc3)[C@]3(O)C[C@H](OC(=O)[C@H](O)[C@@H](NC(=O)c4ccccc4)c4ccccc4)C(C)=C1C3(C)C)[C@]1(OC(C)=O)CO[C@@H]1C[C@@H]2O", "values": [{"measurement": "Activity", "setting": "[4]", "value": "inactive"}, {"measurement": "Activity", "setting": "HeLa [23]", "value": "Active"}]}
